Experimental data from ChEMBL document CHEMBL3865824, “New (E)-1-alkyl-1H-benzo[d]imidazol-2-yl)methylene)indolin-2-ones: Synthesis, in vitro cytotoxicity evaluation and apoptosis inducing studies” (Eur J Med Chem, 2016).
Calls of active or inactive are those of the source. The calls are words filed in the database; no cut-off is given here.

Tests used:
[1] = Cell cycle arrest in human MDA-MB-231 cells assessed as accumulation at G2/M phase at 2 uM after 24 hrs by propidium iodide staining based FACS analysis (reference value: 26 %); type: functional
Procedure, shortened: (§1)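 MDA-MB-231 at 1×10^6 cells/well treated with 1, 2 or 4 µM for 24 h, with a DMSO control. Cells harvested by trypsin, washed with PBS and fixed in 70% ethanol for 30 min at 4 °C. Stained 15 min at room temperature in the dark with PI buffer containing Triton X and DNase-free RNase A. Analysed by flow cytometry; G0/G1, S and G2/M fractions quantified.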

[2] = Cytotoxicity against human A549 cells assessed as growth inhibition at 50 uM after 48 hrs by MTT assay relative to control; type: functional; details: A549, 48 h, read-out: GI
Procedure, shortened: (§2)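 Cells grown in DMEM or MEM with 10% FBS at 37 °C, 5% CO2. Seeded at 1×10^4 cells/well, incubated 48 h, then exposed to compound for 48 h with vehicle control. MTT (5 mg/mL stock) added for 4 h; formazan dissolved in DMSO, absorbance read at 570 nm. Preliminary screen at 50 µM. Compounds giving >50% inhibition were tested for dose-response curves; IC50 derived by linear regression of % inhibition versus concentration. Mean of three independent experiments in triplicate.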

[3] = Cytotoxicity against human A549 cells assessed as reduction in cell viability after 48 hrs by MTT assay; type: functional, cell-based; details: A549, 48 h; procedure, shortened: as §2
MDA-MB-231 [4] = experiment: Induction of apoptosis in human MDA-MB-231 cells assessed as formation of horse-shoe shaped nuclei at 1 to 4 uM after 24 hrs by DAPI dye-based fluorescent microscopic analysis; type: functional, cell-based
Procedure, shortened: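 MDA-MB-231 grown at 1×10^6 cells/well in 6-well plates and treated at 1.0, 2.0 or 4.0 µM for 24 h, with untreated controls. Cells washed twice with PBS, fixed in 4% paraformaldehyde and stained with 10 µg/mL DAPI. Nuclei examined by fluorescence microscopy (excitation 359 nm, emission 461 nm) at 200×.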

MDA-MB-231 [5] = experiment: Induction of apoptosis in human MDA-MB-231 cells assessed as early apoptotic cells at 2 uM after 24 hrs by Annexin V-FITC/propidium iodide-staining based FACS analysis (reference value: 4.1 %); type: functional
MDA-MB-231 [6] = experiment: Induction of apoptosis in human MDA-MB-231 cells assessed as necrotic cells at 4 uM after 24 hrs by Annexin V-FITC/propidium iodide-staining based FACS analysis (reference value: 2.8 %); type: functional
[7] = Cytotoxicity against human PC3 cells assessed as reduction in cell viability after 48 hrs by MTT assay; type: functional, cell-based; details: PC-3, 48 h; procedure, shortened: as §2
[8] = Cell cycle arrest in human MDA-MB-231 cells assessed as accumulation at G2/M phase at 4 uM after 24 hrs by propidium iodide staining based FACS analysis (reference value: 26 %); type: functional; procedure, shortened: as §1
[9] = Cytotoxicity against […] cells assessed as growth inhibition at 50 uM after 48 hrs by MTT assay relative to control; type: functional; details: Mus musculus, 4T1, 48 h; read-out: GI; procedure, shortened: as §2
MDA-MB-231 [10] = experiment: Induction of apoptosis in human MDA-MB-231 cells assessed as viable cells at 4 uM after 24 hrs by Annexin V-FITC/propidium iodide-staining based FACS analysis (reference value: 89.5 %); type: functional; details: MDA-MB-231, 24 h, read-out: Activity
MDA-MB-231 [11] = experiment: Induction of apoptosis in human MDA-MB-231 cells assessed as necrotic cells at 2 uM after 24 hrs by Annexin V-FITC/propidium iodide-staining based FACS analysis (reference value: 2.8 %); type: functional
MDA-MB-231 [12] = experiment: Induction of apoptosis in human MDA-MB-231 cells assessed as loss of mitochondrial membrane potential at 4 uM after 24 hrs by rhodamine-123 -based spectrofluorometric analysis relative to control; type: functional
Procedure, shortened: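 MDA-MB-231 cells were plated at 5×10^5 cells/mL in 6-well plates, left to adhere overnight, then treated 24 h at 1, 2 and 4 μM. Cells were trypsinized, washed in PBS and loaded with rhodamine-123 (10 μg/mL) in PBS for 30 min at room temperature. After two PBS washes, fluorescence was read by spectrofluorometer (ex 480/em 530 nm). Loss is expressed against control; three independent experiments in triplicate.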

MDA-MB-231 [13] = experiment: Induction of apoptosis in human MDA-MB-231 cells assessed as increase in Bax expression after 24 hrs by Western blot analysis; type: functional, cell-based
Procedure, shortened: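 MDA-MB-231 treated at 1, 2 or 4 µM for 24 h. Whole-cell extracts prepared in RIPA buffer. Blots probed with rabbit anti-caspase-3, anti-Bcl2 and anti-β-actin (1:1000) and anti-Bax (1:500), then HRP secondaries and ECL detection. Membranes stripped and reprobed. Bands quantified by densitometry as fold change versus control. Mean ± SEM, n=3.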

MDA-MB-231 [14] = experiment: Induction of apoptosis in human MDA-MB-231 cells assessed as cell membrane blebbing at 1 uM after 24 hrs by AO/EB-dual staining based fluorescent microscopic analysis; type: functional
Procedure, shortened: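 MDA-MB-231 plated at 1×10^6 cells/mL and treated at 1, 2 or 4 µM, with a DMSO control. Incubation time is given as 48 h in the methods and 24 h in the figure legend. AO and EB added at 10 µg/mL each. Cells viewed within 10 min by fluorescence microscopy (excitation 488 nm, emission 550 nm) at 200×.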

[15] = Selectivity ratio of IC50 for human MCF10A cells to IC50 for […] cells; type: ADME, cell-based, MCF-10A; details: MCF10A cells versus 4TI cells, read-out: Ratio IC50
[16] = Cell cycle arrest in human MDA-MB-231 cells assessed as accumulation at G0/G1 phase at 1 uM after 24 hrs by propidium iodide staining based FACS analysis (reference value: 50.4 %); type: functional; procedure, shortened: as §1
[17] = Cytotoxicity against human MCF7 cells assessed as reduction in cell viability after 48 hrs by MTT assay; type: functional, cell-based; details: MCF7, 48 h; procedure, shortened: as §2
[18] = Cell cycle arrest in human MDA-MB-231 cells assessed as accumulation at G2/M phase after 24 hrs by propidium iodide staining based FACS analysis; type: functional; details: in the assay text read “G0/G1” for “G2/M”; procedure, shortened: as §1
[19] = Cytotoxicity against […] cells assessed as reduction in cell viability after 48 hrs by MTT assay; type: functional, cell-based; details: 4T1, 48 h; procedure, shortened: as §2
[20] = Cell cycle arrest in human MDA-MB-231 cells assessed as accumulation at G0/G1 phase at 2 uM after 24 hrs by propidium iodide staining based FACS analysis (reference value: 50.4 %); type: functional; procedure, shortened: as §1
MDA-MB-231 [21] = experiment: Induction of apoptosis in human MDA-MB-231 cells assessed as early apoptotic cells at 1 uM after 24 hrs by Annexin V-FITC/propidium iodide-staining based FACS analysis (reference value: 4.1 %); type: functional
MDA-MB-231 [22] = experiment: Induction of apoptosis in human MDA-MB-231 cells assessed as viable cells at 2 uM after 24 hrs by Annexin V-FITC/propidium iodide-staining based FACS analysis (reference value: 89.5 %); type: functional; details: MDA-MB-231, 24 h, read-out: Activity
MDA-MB-231 [23] = experiment: Induction of apoptosis in human MDA-MB-231 cells assessed as reduction in viable cells at 1 to 4 uM after 24 hrs by phase contrast microscopic analysis; type: functional, cell-based
Procedure, shortened: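 MDA-MB-231 cells were exposed for 24 h to 1, 2 and 4 μM beside a control. Morphology (shrinkage, deformation, number of viable cells) was examined and photographed by phase contrast microscopy.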

Which results are given for `CC(C)n1c(/C=C2/C(=O)Nc3ccc(Br)cc32)nc2ccccc21`?
Activity [1]: 18.9%; inhibition of growth at 50 µM [2]: > 50%; IC50 [3]: 8.63 µM; Activity (MDA-MB-231 [4]): Active; Activity (MDA-MB-231 [5]): 18.7%; Activity (MDA-MB-231 [6]): 4.2%; IC50 [7]: 10.7 µM; Activity [8]: 14.8%; inhibition of growth at 50 µM [9]: > 50%; viability at 4 µM (MDA-MB-231 [10]): 65.3%; Activity (MDA-MB-231 [11]): 3.3%; Activity (MDA-MB-231 [12]): 38.5%; Activity (MDA-MB-231 [13]): Dose-dependent effect; Activity (MDA-MB-231 [14]): Active; selectivity ratio [15]: 9.5; Activity [16]: 57.2%; IC50 [17]: 14.9 µM; Activity [18]: Dose-dependent effect; IC50 [19]: 5.96 µM; Activity [20]: 64.3%; Activity (MDA-MB-231 [21]): 8.6%; viability at 2 µM (MDA-MB-231 [22]): 73.6%; Activity (MDA-MB-231 [23]): Active
